# Data taken from ChEMBL document CHEMBL5058577, “EUbOPEN Chemogenomics Library 2 (Multiplex)” (2022).
# Tested on: Fibroblast
# Assay: Multiplex assay against human fibroblast
# Type: toxicity, cell-based
# Procedure, shortened: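 Hoechst33342, BioTracker Green Microtubule Cytoskeleton Dye, MitoTracker Red and Annexin V Alexa Fluor 680 were added to live cells at seeding, and imaging on a CQ1 microscope at 37°C and 5% CO2 followed compound addition. Gating by CellPathfinder machine learning separated cells into Hoechst high-intensity objects or normal cells, then normal cells into healthy, pyknosed or fragmented nuclei, then pyknosed cells into mitotic or apoptotic. Per cents of healthy-nucleus cells are reported for the tubulin, mitochondrial-mass and membrane-permeability phenotypes.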
# [1] = 12 h, 1 µM, compound concentration 1 uM, replicate 1
# [2] = 12 h, 1 µM, compound concentration 1 uM, replicate 2
# [3] = 12 h, 10 µM, compound concentration 10 uM, replicate 1
# [4] = 12 h, 10 µM, compound concentration 10 uM, replicate 2
# [5] = 24 h, 1 µM, compound concentration 1 uM, replicate 1
# [6] = 24 h, 1 µM, compound concentration 1 uM, replicate 2
# [7] = 24 h, 10 µM, compound concentration 10 uM, replicate 1
# [8] = 24 h, 10 µM, compound concentration 10 uM, replicate 2
# [9] = 48 h, 1 µM, compound concentration 1 uM, replicate 1
# [10] = 48 h, 1 µM, compound concentration 1 uM, replicate 2
# [11] = 48 h, 10 µM, compound concentration 10 uM, replicate 1
# [12] = 48 h, 10 µM, compound concentration 10 uM, replicate 2
smiles,measurement,setting,value
O=C(CCCc1ccccc1)Nc1nc2ccccc2c(=O)s1,Population Apoptotic (%),[1],58%
same,Population Fragmented Nuclei (%),[1],9%
same,Population Healthy Nuclei (%),[1],66%
same,Population Hoechst High Intensity Objects (%),[1],2%
same,Population Membrane Permeable-Phenotype (%),[1],0%
same,Population Mitochondria Different-Phenotype (%),[1],4%
same,Population Mitotic Cells (%),[1],41%
same,Population Normal (%),[1],97%
same,Population Pyknosed Nuclei (%),[1],23%
same,Population Tubulin-Different-Phenotype (%),[1],34%
same,Total Cell Count,[1],127
same,Population Apoptotic (%),[2],34%
same,Population Fragmented Nuclei (%),[2],19%
same,Population Healthy Nuclei (%),[2],49%
same,Population Hoechst High Intensity Objects (%),[2],3%
same,Population Membrane Permeable-Phenotype (%),[2],9%
same,Population Mitochondria Different-Phenotype (%),[2],7%
same,Population Mitotic Cells (%),[2],65%
same,Population Normal (%),[2],96%
same,Population Pyknosed Nuclei (%),[2],31%
same,Population Tubulin-Different-Phenotype (%),[2],35%
same,Total Cell Count,[2],135
same,Population Apoptotic (%),[3],51%
same,Population Fragmented Nuclei (%),[3],21%
same,Population Healthy Nuclei (%),[3],58%
same,Population Hoechst High Intensity Objects (%),[3],2%
same,Population Membrane Permeable-Phenotype (%),[3],1%
same,Population Mitochondria Different-Phenotype (%),[3],4%
same,Population Mitotic Cells (%),[3],48%
same,Population Normal (%),[3],97%
same,Population Pyknosed Nuclei (%),[3],20%
same,Population Tubulin-Different-Phenotype (%),[3],28%
same,Total Cell Count,[3],147
same,Population Apoptotic (%),[4],31%
same,Population Fragmented Nuclei (%),[4],26%
same,Population Healthy Nuclei (%),[4],38%
same,Population Hoechst High Intensity Objects (%),[4],12%
same,Population Membrane Permeable-Phenotype (%),[4],13%
same,Population Mitochondria Different-Phenotype (%),[4],17%
same,Population Mitotic Cells (%),[4],68%
same,Population Normal (%),[4],87%
same,Population Pyknosed Nuclei (%),[4],35%
same,Population Tubulin-Different-Phenotype (%),[4],48%
same,Total Cell Count,[4],133
same,Population Apoptotic (%),[5],50%
same,Population Fragmented Nuclei (%),[5],13%
same,Population Healthy Nuclei (%),[5],68%
same,Population Hoechst High Intensity Objects (%),[5],2%
same,Population Membrane Permeable-Phenotype (%),[5],0%
same,Population Mitochondria Different-Phenotype (%),[5],5%
same,Population Mitotic Cells (%),[5],50%
same,Population Normal (%),[5],97%
same,Population Pyknosed Nuclei (%),[5],18%
same,Population Tubulin-Different-Phenotype (%),[5],20%
same,Total Cell Count,[5],147
same,Population Apoptotic (%),[6],42%
same,Population Fragmented Nuclei (%),[6],21%
same,Population Healthy Nuclei (%),[6],51%
same,Population Hoechst High Intensity Objects (%),[6],5%
same,Population Membrane Permeable-Phenotype (%),[6],4%
same,Population Mitochondria Different-Phenotype (%),[6],4%
same,Population Mitotic Cells (%),[6],57%
same,Population Normal (%),[6],94%
same,Population Pyknosed Nuclei (%),[6],26%
same,Population Tubulin-Different-Phenotype (%),[6],35%
same,Total Cell Count,[6],131
same,Population Apoptotic (%),[7],46%
same,Population Fragmented Nuclei (%),[7],19%
same,Population Healthy Nuclei (%),[7],60%
same,Population Hoechst High Intensity Objects (%),[7],5%
same,Population Membrane Permeable-Phenotype (%),[7],0%
same,Population Mitochondria Different-Phenotype (%),[7],3%
same,Population Mitotic Cells (%),[7],53%
same,Population Normal (%),[7],94%
same,Population Pyknosed Nuclei (%),[7],20%
same,Population Tubulin-Different-Phenotype (%),[7],15%
same,Total Cell Count,[7],135
same,Population Apoptotic (%),[8],53%
same,Population Fragmented Nuclei (%),[8],34%
same,Population Healthy Nuclei (%),[8],39%
same,Population Membrane Permeable-Phenotype (%),[8],18%
same,Population Mitochondria Different-Phenotype (%),[8],14%
same,Population Mitotic Cells (%),[8],46%
same,Population Pyknosed Nuclei (%),[8],25%
same,Population Tubulin-Different-Phenotype (%),[8],62%
same,Total Cell Count,[8],134
same,Population Apoptotic (%),[9],59%
same,Population Fragmented Nuclei (%),[9],13%
same,Population Healthy Nuclei (%),[9],66%
same,Population Hoechst High Intensity Objects (%),[9],5%
same,Population Membrane Permeable-Phenotype (%),[9],1%
same,Population Mitochondria Different-Phenotype (%),[9],1%
same,Population Mitotic Cells (%),[9],40%
same,Population Normal (%),[9],94%
same,Population Pyknosed Nuclei (%),[9],19%
same,Population Tubulin-Different-Phenotype (%),[9],32%
same,Total Cell Count,[9],146
same,Population Apoptotic (%),[10],42%
same,Population Fragmented Nuclei (%),[10],26%
same,Population Healthy Nuclei (%),[10],58%
same,Population Hoechst High Intensity Objects (%),[10],2%
same,Population Membrane Permeable-Phenotype (%),[10],4%
same,Population Mitochondria Different-Phenotype (%),[10],6%
same,Population Mitotic Cells (%),[10],57%
same,Population Normal (%),[10],97%
same,Population Pyknosed Nuclei (%),[10],15%
same,Population Tubulin-Different-Phenotype (%),[10],50%
same,Total Cell Count,[10],127
same,Population Apoptotic (%),[11],58%
same,Population Fragmented Nuclei (%),[11],19%
same,Population Healthy Nuclei (%),[11],58%
same,Population Hoechst High Intensity Objects (%),[11],2%
same,Population Membrane Permeable-Phenotype (%),[11],1%
same,Population Mitochondria Different-Phenotype (%),[11],2%
same,Population Mitotic Cells (%),[11],41%
same,Population Normal (%),[11],97%
same,Population Pyknosed Nuclei (%),[11],22%
same,Population Tubulin-Different-Phenotype (%),[11],26%
same,Total Cell Count,[11],143
same,Population Apoptotic (%),[12],77%
same,Population Fragmented Nuclei (%),[12],40%
same,Population Healthy Nuclei (%),[12],43%
same,Population Hoechst High Intensity Objects (%),[12],5%
same,Population Membrane Permeable-Phenotype (%),[12],10%
same,Population Mitochondria Different-Phenotype (%),[12],14%
same,Population Mitotic Cells (%),[12],22%
same,Population Normal (%),[12],94%
same,Population Pyknosed Nuclei (%),[12],16%
same,Population Tubulin-Different-Phenotype (%),[12],73%
same,Total Cell Count,[12],119
